Experimental data published in PubChem BioAssay.
Records with an inconclusive call do not appear.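 Rule for the calls, unless noted: active = cell viability at or below a set limit in both duplicate runs, the limit being the all-compound median minus 4 SD (cut at about 23% in these data, passing the limit was not always enough); inconclusive = no clear call, values can overlap the other calls; inactive = the rest.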

Tests used:
[1] = OD615 S. cerevisiae growth inhibition, permissive medium, pilot counter-assay, permissive growth control for S. cerevisiae lifespan shortening project (AID 705;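 active = growth inhibition above 25% in both replicates, a cutoff set 3 SD above the mean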); settings: OD615, 24 h, at 10 µM, active compounds read high
Outline: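 Material: engineered DeaD yeast; compound dosing: one dose 10 µM, DMSO 0.25% final; measure: yeast growth inhibition indicated by reduced 24 h OD615; detection: OD615 turbidity read; incubation: cells pre-grown 4 h, then 24 h compound exposure, 30 °C humidified; medium: permissive synthetic complete medium with raffinose and galactose carbon sources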

[2] = Restrictive medium S. cerevisiae growth inhibition, OD615, pilot screen of yeast lifespan reduction project, restrictive growth control (AID 706;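 active = growth inhibition above a set limit, 3 SD over mean compound inhibition, in both replicates, cut at about 43% in these data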;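 note: modified DeaD lifespan yeast strain shifted to restrictive glucose medium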); settings: OD615, 48 h, at 10 µM, active compounds read high
Outline: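 material = engineered S. cerevisiae DeaD strain | medium = glucose-based CSMM-D restrictive medium | times = 4 h pre-incubation, 48 h exposure at 30 °C | technique = OD615 absorbance reading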

[3] = viability gain of MRP-1-high H69AR cells under doxorubicin, pilot screen, MRP-1 activator project, CellTiter-Glo, duplicate (AID 807;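 active = viability increase at or above a cutoff of the median across tested compounds plus 3 SD, cut at about 8.5% in these data, passing the limit was not always enough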;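 note: compound pretreatment 18-22 h then 72 h combined with doxorubicin; 0% = doxorubicin alone and 100% = vehicle without doxorubicin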); settings: H69AR viability with doxorubicin, CellTiter-Glo luminescence; at 10 µM; active compounds read high
[4] = growth suppression of beta-catenin knockout HCT116, pilot screen, human colon tumor cells (AID 823); settings: CellTiter-Glo, 60 h, at 10 µM, active compounds read low;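 note: 0% = wells killed by 20 µM Hyamine and 100% = untreated DMSO cell wells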
[5] = growth suppression of PTEN-deleted HCT116, pilot screen, cell-based, HCT116 clonal line, CellTiter-Glo (AID 824;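 active = viability at or below 27.92% in each of two runs, the all-compound median minus 4 SD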;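 note: 0% = 20 µM Hyamine control and 100% = vehicle cell control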); settings: 60 h, at 10 µM, active compounds read low
[6] = inhibitors of the yeast RAM network, pilot screen, dse1pr::URA3 reporter, 5-FOA selection (AID 869;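 active = inhibition over a set limit, the all-compound mean plus 3 SD, in both replicate runs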;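 note: 0% = DMSO wells with no growth and 100% = 10 µM 1-NA-PP1 with full growth; RAM network block rescues cells from 5-FOA so hits raise OD615 growth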); settings: S. cerevisiae dse1pr::URA3 5-FOA growth, OD615, 2 d; at 10 µM; active compounds read high; strain carries analog-sensitive mutant Cbk1 kinase
[7] = RAM signaling pathway blockade in yeast – S. cerevisiae, Pdr1DBD-CYC8 efflux-inhibited sensitized strain, primary screen (AID 1298;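 active = RAM network inhibition above 8.4% in each of two replicates, 3 SD over the compound average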;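 note: 0% = DMSO untreated cells without growth and 100% = 10 µM 1-NA-PP1 full growth; higher means more yeast growth rescued from 5-FOA killing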); settings: S. cerevisiae cbk1-as DSE1-URA3 strain, 5-FOA growth OD615, 2 d; at 50 µM; active compounds read high

CCOC(=O)CSc1nc2nc(C)cc(C)n2n1
inactive: growth inhibition [1] 4.15% | growth inhibition [2] 6.3% | viability increase [3] -1.33% | viability [4] 101% | viability [5] 96% | inhibition [6] 2.5% | RAM network inhibition [7] 4.98%

COc1cc2c(cc1OC)C(c1ccco1)CC(=O)N2 (stereo unspecified)
inactive: growth inhibition [1] -6.61% | growth inhibition [2] -1.62% | viability increase [3] -2.43% | viability [4] 101% | viability [5] 101% | inhibition [6] 1.06% | RAM network inhibition [7] 3.34%

CCOc1ccc(C2NC(=O)c3n[nH]c(C)c32)cc1 (stereo unspecified)
inactive: growth inhibition [1] -3.56% | growth inhibition [2] 8.35% | viability increase [3] 1.63% | viability [4] 107% | viability [5] 103% | inhibition [6] 1.07% | RAM network inhibition [7] 0.36%

CCCCSc1nc2c(c(=O)n1CC)SC(C)C2 (stereo unspecified)
inactive: growth inhibition [1] -3.78% | growth inhibition [2] 5.58% | viability increase [3] -2.43% | viability [4] 87.3% | viability [5] 87.8% | inhibition [6] 0.125% | RAM network inhibition [7] 5.53%

COc1ccc(C2CC3CC(c4ccccc4)N2O3)cc1 (stereo unspecified)
inactive: growth inhibition [1] -3.88% | growth inhibition [2] -2.38% | viability increase [3] -1.22% | viability [4] 89.3% | viability [5] 93.5% | inhibition [6] 2.11% | RAM network inhibition [7] 4.21%

CCN1CCN(C(=O)C2CCN(Cc3nc(-c4cccc(Cl)c4)oc3C)CC2)CC1
inactive: growth inhibition [1] -1.82% | growth inhibition [2] -14.3% | viability increase [3] -4.04% | viability [4] 69% | viability [5] 72.4% | inhibition [6] 0.9% | RAM network inhibition [7] 1.16%

CC(=O)C1=C(C)N=c2s/c(=C/c3ccc4c(c3)OCO4)c(=O)n2C1c1ccc(N(C)C)cc1 (stereo unspecified)
inactive: growth inhibition [1] -9.92% | growth inhibition [2] -9.9% | viability increase [3] -1.24% | viability [4] 93.2% | viability [5] 89.5% | inhibition [6] 1.13% | RAM network inhibition [7] 4.19%

COc1cccc(C2CC(c3ccc(Cl)cc3)Nc3nc(N)nn32)c1 (stereo unspecified)
inactive: growth inhibition [1] 4.02% | growth inhibition [2] 11.4% | viability increase [3] 3.49% | viability [4] 91.4% | viability [5] 83% | inhibition [6] 1.92% | RAM network inhibition [7] 6.11%

Cc1ccsc1-c1nc(CSCC(=O)NCc2ccc3c(c2)OCO3)c(C)o1
inactive: growth inhibition [1] -9.04% | growth inhibition [2] 2.91% | viability increase [3] -0.27% | viability [4] 87.2% | viability [5] 84% | inhibition [6] 0.83% | RAM network inhibition [7] 9.63%

O=C1C(C=NCc2cccnc2)=C(O)c2ccccc21
inactive: growth inhibition [1] -6.25% | growth inhibition [2] -0.095% | viability increase [3] -2.11% | viability [4] 94.1% | viability [5] 93.4% | inhibition [6] 1.67% | RAM network inhibition [7] 2.36%

CCOC(=O)N1CCN(C(=O)c2cc(C)no2)CC1
inactive: growth inhibition [1] -9.98% | growth inhibition [2] -7.27% | viability increase [3] 1.34% | viability [4] 104% | viability [5] 109% | inhibition [6] 1.04% | RAM network inhibition [7] 2.19%

Cc1cccc(-c2nc(CS(=O)CC(=O)N3CCCCC3)c(C)o2)c1 (stereo unspecified)
inactive: growth inhibition [1] -8.38% | growth inhibition [2] -15.3% | viability increase [3] -0.7% | viability [4] 101% | viability [5] 92.3% | inhibition [6] 0.205% | RAM network inhibition [7] 3.41%

CCOc1ccc(OCC)c(NC(=O)C2CCCN2S(=O)(=O)c2cccc3cccnc23)c1 (stereo unspecified)
inactive: growth inhibition [1] -0.54% | growth inhibition [2] 8.82% | viability increase [3] -3.84% | viability [4] 69.8% | viability [5] 65.7% | inhibition [6] -0.48% | RAM network inhibition [7] 5.36%

COc1ccc(C(=O)Nc2ccc(S(=O)(=O)N3CCCCC3C)cc2)c(OC)c1OC (stereo unspecified)
inactive: growth inhibition [1] -3.56% | growth inhibition [2] -3.8% | viability increase [3] -0.18% | viability [4] 91.2% | viability [5] 96.1% | inhibition [6] 0.03% | RAM network inhibition [7] 1.24%

COc1cccc(N2C(=O)C3CCCN3C2c2ccc(Cl)cc2)c1 (stereo unspecified)
inactive: growth inhibition [1] 3.31% | growth inhibition [2] 17.5% | viability increase [3] -2.51% | viability [4] 95.2% | viability [5] 87% | inhibition [6] 1.21% | RAM network inhibition [7] 2.53%

Cc1ccc(-c2nc(NC(=O)CSc3nnc4scc(-c5ccccc5)n34)ns2)cc1
inactive: growth inhibition [1] 0.135% | growth inhibition [2] 0.99% | viability increase [3] 1.17% | viability [4] 74% | viability [5] 66.8% | inhibition [6] 2.42% | RAM network inhibition [7] 5.6%

Cn1cnnc1SCC(=O)Nc1ccccc1
inactive: growth inhibition [1] -6.99% | growth inhibition [2] -16.3% | viability increase [3] 2.03% | viability [4] 100% | viability [5] 102% | inhibition [6] -0.32% | RAM network inhibition [7] 1.79%

O=C(Oc1ccccc1)c1cccc(N2C(=O)CCC2=O)c1
inactive: growth inhibition [1] -1.76% | growth inhibition [2] 0.85% | viability increase [3] -1.06% | viability [4] 105% | viability [5] 105% | inhibition [6] 1.27% | RAM network inhibition [7] 1.74%
